Screening data from PubChem.
The list is not random: actives were taken first. Their share in the collection is about 2.3%.
LMPTP inh: blocks human LMPTP phosphatase. P24666. recombinant LMPTP-A, OMFP fluorogenic substrate, fluorescence intensity. inhibition, % at 20 µM. hit rate 0.22% among 360,000. AID 651560;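 active = compounds that cut the enzyme signal by at least half of the control window in the single-dose screen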
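Assay system: LMPTP-A phosphatase enzyme | Input: 0.625 nM enzyme | Also added: Fluorogenic phosphatase substrate OMFP at 400 µM final | Compound dosing: One test concentration per compound, 20 µM, with 3% DMSO overall | Schedule: 50 min enzyme reaction at room temperature, protected from light | Signal: Fluorescence intensity | Benchmarks: no-enzyme and uninhibited controls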
STEP block: blocks human striatal-enriched tyrosine phosphatase; recombinant STEP, OMFP fluorogenic substrate, fluorescence; inhibition, % at 20 µM; hit rate 0.25% among 360,000; AID 588621;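 active = inhibition at 20 µM, scaled per plate between control wells, above about 37%, limit read from the data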
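Material: STEP (striatal-enriched tyrosine phosphatase) enzyme, cell-free; Compound dosing: 20 µM single dose in 1% DMSO; Technique: fluorescence read at 480 nm ex / 540 nm em; Times: reaction 20 min, ambient temperature; Medium: 50 mM Bis-Tris pH 6.0 with 2.5 mM DTT and 0.005% Tween 20; Also added: OMFP at 25 µM.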
Rpn11 inh: Rpn11 (human) deubiquitinase inhibition | O00487 | human 26S proteasome, Ub4-pepOG fluorescence polarization; 20S core pre-blocked with epoxomicin | inhibition, % at 20 µM | hit rate 0.59% among 360,000 | AID 588493;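 active = inhibition at 20 µM, scaled to each plate's controls, above about 33%, limit read from the data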
DNMT1 inh: DNMT1 (human) enzyme inhibition. hit rate 0.83% among 360,000. DNMT1 molecular beacon, Hinp1I cleavage, fluorescence. inhibition (reported as % activation of signal), % at 10 µM. AID 588458. P26358; in the data active = inhibition above about 50%
SUMO1 PPI mod: SUMO1-SIM interaction modulation | AID 602429 | SUMO1 binding to a labelled peptide, TR-FRET, 1 h | hit rate 0.33% among 360,000 | P63165 | inhibition, % at 20 µM; in the data active = inhibition above about 37%
Scp-1 inhibitor: Scp-1 (human) phosphatase inhibition | Q9GZU7 | Recombinant Scp1, phosphopeptide, malachite green phosphate absorbance | inhibition, % at 20 µM | hit rate 0.88% among 340,000;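 active = inhibition above about 50% at 20 µM, limit read from the data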
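System: SCP-1 catalytic domain; Reagent: Phospho 17-mer peptide substrate; Doses: one concentration, 20 µM, with 1.0% DMSO; Incubation: 45 min room-temperature reaction, 5 min colour, 30 min stabiliser; Signal: Phosphate-binding colour reagent, absorbance read at 630 nm.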
Each line names hits and unclear results; the compound was inactive in the other large screens.

O=C(N/N=C/c1c(O)n(Cc2ccc(F)cc2)c(=O)[nH]c1=O)c1ccccc1	none
Cc1ccc(OCCn2cccc2/C=C2/C(=O)NC(=O)N(Cc3ccco3)C2=O)cc1	DNMT1 inh 61
CCOc1ccc(N2C(=O)NC(=O)/C(=C\c3ccc(N4CCCCC4)o3)C2=O)cc1	none (not shown: Rpn11 inh)
Cc1ccc(N2C(=O)NC(=O)/C(=C\C=C\c3ccco3)C2=O)cc1	none
O=C(O)CCC(=O)NCCC1=c2ccccc2=N/C1=C\c1c(O)n(Cc2ccc(F)cc2)c(=S)[nH]c1=O	Scp-1 inhibitor 92
Brc1ccc2[nH]cc(C=NN3CCCCCC3)c2c1	none
Nc1c(C(=O)NC2CCCC2)c2nc3ccccc3nc2n1CC1CCCO1 (configuration not stated)	SUMO1 PPI mod 41
Cc1cccc(N2C(=O)NC(=O)/C(=C\C=C\c3ccco3)C2=O)c1	none
CN1C(=O)C(=Cc2ccc(Sc3ccccc3)o2)C(=O)N(C)C1=S	Rpn11 inh 44
COc1cc2cc(C(=O)N3CC(COS(C)(=O)=O)c4ccc(O)cc43)[nH]c2c(OC)c1OC (configuration not stated)	none
C[C@]12CC[C@@H](O)C[C@@H]1CC[C@@H]1[C@@H]2CC[C@]2(C)C(=O)[C@H](O)C[C@@H]12	none (no result: Scp-1 inhibitor)
COC(=O)C1=C(C(=O)OC)SC2(S1)C(C(=O)OC)=C(C(=O)OC)Sc1c2ssc1=O	Rpn11 inh 63
CC(C)CNC(=O)c1c(N)n(Cc2ccc3c(c2)OCO3)c2nc3ccccc3nc12	SUMO1 PPI mod 46
COc1ccc2c(c1)C13CCN4CC5=CCOC6CC(=O)N2C1C6C5CC43 (configuration not stated)	none (no result: Scp-1 inhibitor)
C=C1C(=O)O[C@@H]2C[C@@H](C)[C@@H]3C=CC(=O)[C@@]3(C)[C@@H](OC(=O)CC(=O)O[C@H]3[C@@H]4C(=C)C(=O)O[C@@H]4C[C@@H](C)[C@@H]4C=CC(=O)[C@]43C)[C@H]12	Rpn11 inh 95
Cc1ccc(N2C(=O)NC(=O)/C(=C\c3cc(C)n(-c4cc(C(=O)O)cc(C(=O)O)c4)c3C)C2=O)cc1	Scp-1 inhibitor 51
Cc1ccc(OCCOc2cccc(C=C3C(=O)NC(=O)NC3=O)c2)c(C)c1	DNMT1 inh 52
N#Cc1ccc(C(=O)N2Cc3cnnn3-c3ccccc3C2C#N)cc1 (configuration not stated)	none
C[n+]1c(-c2ccccc2)cc(CCCCc2cc(-c3ccccc3)[n+](C)c(-c3ccccc3)c2)cc1-c1ccccc1	LMPTP inh 50
Cc1ccc(N2C(=O)NC(=O)/C(=C\C=C\c3ccco3)C2=O)cc1C	DNMT1 inh 66
O=C(N/N=C/c1c(O)n(CCC2=CCCCC2)c(=O)[nH]c1=O)c1ccccc1	none
Cc1ccccc1-n1c(O)c(/C=N/Nc2nc3c(c(=O)n(C)c(=O)n3C)n2C)c(=O)[nH]c1=S	none
O=S1(=O)NCC2(CC2)CN1Cc1ccccc1	none (no result: STEP block, Rpn11 inh, DNMT1 inh, Scp-1 inhibitor)
O=c1[nH]c(=S)n(Cc2ccco2)c(O)c1C=NCc1cccs1	LMPTP inh 65
CCOC(=O)C1CCN(/C=C2/C(=O)NC(=O)N(Cc3ccco3)C2=O)CC1	Scp-1 inhibitor 66
C[C@]12CCC3C(CC[C@H]4C[C@@H](O)CC[C@]34C)C1[C@H]1CN=N[C@H]1[C@@H]2O (some centres not stated)	none
O=C1NC(=O)N(Cc2ccco2)C(=O)/C1=C/C=C/c1ccco1	STEP block 40, Rpn11 inh 141, DNMT1 inh 97, SUMO1 PPI mod 92, Scp-1 inhibitor 81
CC(C)CNc1c2c(nc3ccccc13)CCC2	SUMO1 PPI mod 39
Cc1nc2ccccc2c(=O)n1-c1c(Cl)cccc1Cl	none (no result: Scp-1 inhibitor)
C=Cc1cc(OC)c2c(c1)c(=O)oc1c2cc(OC)c2c(O)ccc(C3OC(C)C(O)C(C)(O)C3O)c21 (configuration not stated)	DNMT1 inh 62, SUMO1 PPI mod 48, Scp-1 inhibitor 81
CN1C(=O)/C(=C/C=C/c2ccco2)C(=O)NC1=S	Rpn11 inh 149, DNMT1 inh 94, SUMO1 PPI mod 54, Scp-1 inhibitor 98
N#CC(C#N)=Cc1ccc(C=C(C#N)C#N)cc1	Rpn11 inh 72
